The source made the active and inactive calls. No cut-off for these calls is given here.
What was measured:
[1] = system: A549; assay: Induction of apoptosis in human A549 cells assessed as increase in cleaved PARP expression at 7.5 to 30 uM by Western blot analysis; type: functional, cell-based; settings: dose 7.5-30 µM
Summary of the method: (§1)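 A549 treated with compound (0, 7.5, 15, 30 μM) or diosgenin (0, 15, 30 μM), lysed in RIPA and boiled 10 min. 30 μg protein run on 10% SDS-PAGE, blotted to nitrocellulose, blocked in 5% BSA. Primary antibodies used at 1:1000, HRP secondary at 1:5000 for 2 h, ECL detection. β-actin served as loading control.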

[2] = system: A549; assay: Induction of apoptosis in human A549 cells assessed as increase in cleaved caspase 9 expression at 7.5 to 30 uM by Western blot analysis; type: functional, cell-based; settings: dose 7.5-30 µM; summary of the method: as §1
[3] = system: A549; assay: Induction of apoptosis in human A549 cells assessed as increase in Bax expression by Western blot analysis; type: functional, cell-based; settings: dose 7.5-30 µM; summary of the method: as §1
[4] = system: A549; assay: Induction of apoptosis in human A549 cells assessed as cell rounding at 15 to 30 uM measured after 48 hrs by phase contrast microscopic analysis; type: functional, cell-based; settings: dose 15-30 µM
Summary of the method: (§2)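 A549 seeded at 2×10^5 cells/well and allowed to settle 24 h. Then exposed 48 h to test compound (15 or 30 μM) or diosgenin (30 μM); controls received 0.1% DMSO. Cell shape examined by phase contrast microscopy.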

[5] = system: A549; assay: Induction of apoptosis in human A549 cells assessed as increase in cyto-c expression by Western blot analysis; type: functional, cell-based; settings: dose 7.5-30 µM; summary of the method: as §1
[6] = system: A549; assay: Induction of mitochondrial depolarization in human A549 cells assessed as depolarized cell population at 15 uM measured after 48 hrs by JC1 dye based flow cytometry (reference value: 0.4%); type: functional
[7] = system: A549; assay: Induction of apoptosis in human A549 cells assessed as membrane blebbing at 15 to 30 uM measured after 48 hrs by phase contrast microscopic analysis; type: functional, cell-based; settings: dose 15-30 µM; summary of the method: as §2
[8] = system: HepG2; assay: Cytotoxicity against human HepG2 cells assessed as reduction in cell viability measured after 48 hrs by MTT assay; type: functional, cell-based; settings: HepG2, 48 h
Summary of the method: (§3)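 Cells in DMEM with 10% FBS, penicillin/streptomycin, 37 °C, 5% CO2. Seeded at 5×10^3 per well directly into medium holding graded concentrations of sample and incubated 48 h. MTT (5 mg/mL in PBS) added for 4 h, medium replaced with DMSO, absorbance read at 492 nm. IC50 taken as the concentration giving 50% inhibition of proliferation; three replicates, means ± SD.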

[9] = system: A549; assay: Induction of apoptosis in human A549 cells assessed as late apoptotic cells at 30 uM after 48 hrs by AnnexinV-FITC/propidium iodide staining based flow cytometry analysis (reference value: 1 to 3.1 %); type: functional
[10] = system: A549; assay: Induction of apoptosis in human A549 cells assessed as late apoptotic cells at 15 uM after 48 hrs by AnnexinV-FITC/propidium iodide staining based flow cytometry analysis (reference value: 1 to 3.1 %); type: functional
[11] = system: A549; assay: Induction of apoptosis in human A549 cells assessed as decrease in Bcl-2 expression by Western blot analysis; type: functional, cell-based; settings: dose 7.5-30 µM; summary of the method: as §1
[12] = system: A549; assay: Cytotoxicity against human A549 cells assessed as reduction in cell viability measured after 48 hrs by MTT assay; type: functional, cell-based; settings: A549, 48 h; summary of the method: as §3
[13] = system: HCT-116; assay: Cytotoxicity against human HCT-116 cells assessed as reduction in cell viability measured after 48 hrs by MTT assay; type: functional, cell-based; settings: HCT-116, 48 h; summary of the method: as §3
[14] = system: A549; assay: Potency index, ratio of diosgenin IC50 to test compound IC50 for cytotoxicity against human A549 cells assessed as reduction in cell viability; type: functional
[15] = system: A549; assay: Induction of apoptosis in human A549 cells assessed as chromatin condensation at 15 to 30 uM measured after 48 hrs by DAPI staining based fluorescence microscopic analysis; type: functional, cell-based; settings: dose 15-30 µM
Summary of the method: (§4)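 A549 plated at 2×10^5 cells/well and grown 24 h. Treated 48 h with test compound (15 or 30 μM) or diosgenin (30 μM); vehicle control 0.1% DMSO. Fixed in 4% formaldehyde 1 h at 4 °C, stained with 5 μM DAPI for 10 min at 37 °C in the dark, and viewed by fluorescence microscopy.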

[16] = system: A549; assay: Induction of apoptosis in human A549 cells assessed as cell shrinkage at 15 to 30 uM measured after 48 hrs by phase contrast microscopic analysis; type: functional, cell-based; settings: dose 15-30 µM; summary of the method: as §2
[17] = system: A549; assay: Induction of mitochondrial depolarization in human A549 cells assessed as depolarized cell population at 30 uM measured after 48 hrs by JC1 dye based flow cytometry (reference value: 0.4%); type: functional
[18] = system: MCF7; assay: Cytotoxicity against human MCF7 cells assessed as reduction in cell viability measured after 48 hrs by MTT assay; type: functional, cell-based; settings: MCF7, 48 h; summary of the method: as §3
[19] = system: A549; assay: Induction of apoptosis in human A549 cells assessed as nuclear fragmentation at 15 to 30 uM measured after 48 hrs by DAPI staining based fluorescence microscopic analysis; type: functional, cell-based; settings: dose 15-30 µM; summary of the method: as §4
[20] = system: A549; assay: Induction of mitochondrial depolarization in human A549 cells assessed as increase in depolarized cell population measured after 48 hrs by JC1 dye based flow cytometry; type: functional; settings: dose 15-30 µM
[21] = system: A549; assay: Induction of apoptosis in human A549 cells assessed as formation of apoptotic bodies at 15 to 30 uM measured after 48 hrs by phase contrast microscopic analysis; type: functional, cell-based; settings: dose 15-30 µM; summary of the method: as §2
[22] = system: GES1; assay: Cytotoxicity against human GES1 cells assessed as reduction in cell viability measured after 48 hrs by MTT assay; type: cell-based; settings: GES1, 48 h; summary of the method: as §3
[23] = system: A549; assay: Induction of apoptosis in human A549 cells assessed as increase in cleaved caspase 3 expression at 7.5 to 30 uM by Western blot analysis; type: functional, cell-based; settings: dose 7.5-30 µM; summary of the method: as §1
[24] = system: A549; assay: Induction of apoptosis in human A549 cells assessed as early apoptotic cells at 30 uM after 48 hrs by AnnexinV-FITC/propidium iodide staining based flow cytometry analysis (reference value: 0.5 to 2.3 %); type: functional
[25] = system: A549; assay: Induction of apoptosis in human A549 cells assessed as early apoptotic cells at 15 uM after 48 hrs by AnnexinV-FITC/propidium iodide staining based flow cytometry analysis (reference value: 0.5 to 2.3 %); type: functional
[26] = system: HepG2; assay: Potency index, ratio of diosgenin IC50 to test compound IC50 for cytotoxicity against human HepG2 cells assessed as reduction in cell viability; type: functional

**Q.** How did the Activity [1] turn out when `CC(=O)O[C@H]1CC[C@@]2(C)C(=CC[C@H]3[C@@H]4C[C@@H]5O[C@H](CC[C@H](C)c6nnc(-c7cccnc7)s6)[C@@H](C)[C@@H]5[C@@]4(C)CC[C@@H]32)C1` was run?
**A.** Active

**Q.** And the Activity [2]?
**A.** Active

**Q.** And the Activity [3]?
**A.** Dose-dependent effect

**Q.** What about the Activity [4] of the same compound?
**A.** Active

**Q.** What about the Activity [5] of the same compound?
**A.** Dose-dependent effect

**Q.** What about the Activity [6] of the same compound?
**A.** 7.5%

**Q.** And the Activity [7]?
**A.** Active

**Q.** And the IC50 [8]?
**A.** 11.7 µM

**Q.** What about the Activity [9] of the same compound?
**A.** 21.3%

**Q.** What about the Activity [10] of the same compound?
**A.** 15.1%

**Q.** What about the Activity [11] of the same compound?
**A.** Dose-dependent effect

**Q.** And the IC50 [12]?
**A.** 3.93 µM

**Q.** What about the IC50 [13] of the same compound?
**A.** 29.6 µM

**Q.** And the “Ratio IC50” value [14]?
**A.** 6.7

**Q.** What about the Activity [15] of the same compound?
**A.** Active

**Q.** And the Activity [16]?
**A.** Active

**Q.** What about the Activity [17] of the same compound?
**A.** 26%

**Q.** And the IC50 [18]?
**A.** > 100 µM

**Q.** What about the Activity [19] of the same compound?
**A.** Active

**Q.** What about the Activity [20] of the same compound?
**A.** Dose-dependent effect

**Q.** What about the Activity [21] of the same compound?
**A.** Active

**Q.** And the IC50 [22]?
**A.** 420 µM

**Q.** What about the Activity [23] of the same compound?
**A.** Active

**Q.** And the Activity [24]?
**A.** 60%

**Q.** And the Activity [25]?
**A.** 21%

**Q.** And the “Ratio IC50” value [26]?
**A.** 2.9

Source: ChEMBL document CHEMBL4715838, “Novel diosgenin derivatives containing 1,3,4-oxadiazole/thiadiazole moieties as potential antitumor agents: Design, synthesis and cytotoxic evaluation” (Eur J Med Chem, 2020)
